From publication PMC7274092 (Nature biomedical engineering, 2020)

Columns and labels:
[1] = Diffusion-ordered NMR spectroscopy; type: physicochemical; conditions: approximated from DOSY diffusion rate by the Stokes-Einstein relationship
liver and kidney = experiment: Biocompatibility of CB[7]-PEG in healthy rats; type: in vivo, Sprague Dawley rats; conditions: s.c. 0.2 mg/kg once daily for six weeks, n=4
Procedure, shortened: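 Healthy 10-week-old Sprague Dawley rats (n=4) received CB[7]-PEG at 0.2 mg/kg s.c. in PBS (pH 7.4) once daily for six weeks. […] Blood chemistry was run on an automated analyzer from samples taken on days 14, 28 and 42. At endpoint, liver and kidney were collected for single-blinded histopathology.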

[2] = insulin hexamer, for comparison; cited from earlier work

Row | Molecule | hydrodynamic radius (Rh) [1] [nm] | also measured
1 | CC[C@H](C)[C@H](NC(=O)[C@@H]1CCCN1C(=O)CNC(=O)[C@H](Cc1ccccc1)NC(=O)[C@H](CC(N)=O)NC(=O)[C@H](CC(N)=O)NC(=O)[C@H](CO)NC(=O)[C@H](CO)NC(=O)[C@H](Cc1c[nH]cn1)NC(=O)[C@@H](NC(=O)[C@H](CC(C)C)NC(=O)[C@H](Cc1ccccc1)NC(=O)[C@H](CC(N)=O)NC(=O)[C@H](C)NC(=O)[C@H](CC(C)C)NC(=O)[C@H](CCCNC(=N)N)NC(=O)[C@H](CCC(N)=O)NC(=O)[C@@H](NC(=O)[C@H](C)NC(=O)[C@@H]1CSSC[C@H](NC(=O)[C@@H](N)CCCCN)C(=O)N[C@@H](CC(N)=O)C(=O)N[C@@H]([C@@H](C)O)C(=O)N[C@@H](C)C(=O)N[C@@H]([C@@H](C)O)C(=O)N1)[C@@H](C)O)C(C)C)C(=O)N[C@@H](CC(C)C)C(=O)N1CCC[C@H]1C(=O)N1CCC[C@H]1C(=O)N[C@H](C(=O)N[C@@H](CC(N)=O)C(=O)N[C@H](C(=O)NCC(=O)N[C@@H](CO)C(=O)N[C@@H](CC(N)=O)C(=O)N[C@H](C(=O)N[C@@H](Cc1ccc(O)cc1)C(N)=O)[C@@H](C)O)C(C)C)[C@@H](C)O [pramlintide] | 1.2 | 
2 | cucurbit[7]uril-conjugated polyethylene glycol [CB[7]-PEG] |  | blood chemistry and liver/kidney histopathology vs untreated controls (liver and kidney): No differences
3 | insulin aspart | ~2.2 | 
4 | insulin hexamer: hexameric association state of insulin |  | hydrodynamic radius [2]: approximately 2.8 nm
